This note sets out measurements from ChEMBL document CHEMBL1136923, “Highly potent, orally available anti-inflammatory broad-spectrum chemokine inhibitors” (J Med Chem, 2009).

The target in data set [1] is T1, C5a anaphylatoxin chemotactic receptor 1 (Homo sapiens) (UniProt P21730).
T1 sequence (whole entry): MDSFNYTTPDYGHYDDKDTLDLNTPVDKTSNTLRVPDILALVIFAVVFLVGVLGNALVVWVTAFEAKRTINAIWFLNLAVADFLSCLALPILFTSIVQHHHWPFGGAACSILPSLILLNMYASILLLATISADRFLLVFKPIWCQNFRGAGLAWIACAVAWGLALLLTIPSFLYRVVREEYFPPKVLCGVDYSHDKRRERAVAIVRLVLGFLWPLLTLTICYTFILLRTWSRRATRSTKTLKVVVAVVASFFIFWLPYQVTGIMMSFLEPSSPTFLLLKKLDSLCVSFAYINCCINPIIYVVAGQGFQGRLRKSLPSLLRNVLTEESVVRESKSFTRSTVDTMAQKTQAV
The data set is described as follows: Antagonist activity at C5a receptor in human PMNC assessed as inhibition of C5a-induced chemotaxis after 2 hrs by microtiter format trans-well migration assay. The format is functional. The gist of the method:
(§1)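 Microtiter trans-well migration assay in Gey's balanced salt solution with 1 mg/mL endotoxin-free BSA, no fetal calf serum. Migration ran 2 h at 37 °C. Compounds dissolved in DMSO and added to both top and bottom compartments, final DMSO 1%.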

Data set [2] addresses C-C chemokine receptor type 2 (Homo sapiens) (UniProt P41597). The data set is described as follows: Antagonist activity at CCR2 in human THP1 cells assessed as inhibition of CCL2-induced chemotaxis at 0.1 nM after 2 hrs by microtiter format trans-well migration assay. It is filed as functional, cell-based. As to conditions: THP-1. Put shortly:
as §1

The target is the same in data set [3]. The data set is described as follows: Antagonist activity at CCR2 in human THP1 cells assessed as inhibition of CCL2-induced chemotaxis at 0.01 nM after 2 hrs by microtiter format trans-well migration assay. The format is functional, cell-based. As to conditions: THP-1. The gist of the method:
as §1

Data set [4] addresses T2, C-C chemokine receptor type 1 (Homo sapiens) (UniProt P32246).
T2 sequence (whole entry): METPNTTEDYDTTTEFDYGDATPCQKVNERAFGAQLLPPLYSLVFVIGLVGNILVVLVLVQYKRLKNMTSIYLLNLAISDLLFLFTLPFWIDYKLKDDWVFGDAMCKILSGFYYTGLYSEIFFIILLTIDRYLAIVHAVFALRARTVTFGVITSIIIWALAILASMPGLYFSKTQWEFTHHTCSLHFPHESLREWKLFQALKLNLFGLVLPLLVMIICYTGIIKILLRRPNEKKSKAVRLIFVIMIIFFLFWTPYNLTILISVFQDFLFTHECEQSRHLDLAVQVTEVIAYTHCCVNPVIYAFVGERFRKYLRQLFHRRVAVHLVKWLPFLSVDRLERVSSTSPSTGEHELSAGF
The data set is described as follows: Antagonist activity at CCR1 in human THP1 cells assessed as inhibition of CCL3-induced chemotaxis at 0.1 nM after 2 hrs by microtiter format trans-well migration assay. It is filed as functional, cell-based. As to conditions: THP-1. The gist of the method: as §1

The target of data set [5] is T2, C-C chemokine receptor type 1 (Homo sapiens). The data set is described as follows: Antagonist activity at CCR1 in human THP1 cells assessed as inhibition of CCL3-induced chemotaxis at 0.01 nM after 2 hrs by microtiter format trans-well migration assay. It is filed as functional, cell-based. As to conditions: THP-1. Put shortly:
as §1

The target of data set [6] is C-C chemokine receptor type 5 (Homo sapiens) (UniProt P51681). The data set is described as follows: Antagonist activity at CCR5 in human THP1 cells assessed as inhibition of CCL5-induced chemotaxis at 1 nM after 2 hrs by microtiter format trans-well migration assay. It is filed as functional, cell-based. As to conditions: THP-1. The gist of the method: as §1
Chain of C-C chemokine receptor type 5 (Homo sapiens) (P51681 whole entry, looked up): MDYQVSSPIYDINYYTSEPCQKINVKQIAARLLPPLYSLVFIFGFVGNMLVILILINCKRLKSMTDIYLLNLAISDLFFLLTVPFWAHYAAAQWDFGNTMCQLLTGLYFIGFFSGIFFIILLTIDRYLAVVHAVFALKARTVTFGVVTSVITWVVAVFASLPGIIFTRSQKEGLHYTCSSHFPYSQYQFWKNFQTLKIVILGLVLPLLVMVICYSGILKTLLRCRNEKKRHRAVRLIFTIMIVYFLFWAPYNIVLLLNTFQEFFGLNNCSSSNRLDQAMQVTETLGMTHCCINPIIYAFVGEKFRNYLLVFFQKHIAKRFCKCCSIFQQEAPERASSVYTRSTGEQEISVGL
In data set [7] the target is T1, C5a anaphylatoxin chemotactic receptor 1 (Homo sapiens). The data set is described as follows: Antagonist activity at C5a receptor in human PMNC assessed as inhibition of C5a-induced chemotaxis at 0.1 nM after 2 hrs by microtiter format trans-well migration assay. The format is functional. Put shortly: as §1
In data set [8] the target is C-X-C chemokine receptor type 4 (Homo sapiens) (UniProt P61073). The data set is described as follows: Antagonist activity at CXCR4 in human THP1 cells assessed as inhibition of CXCL12-induced chemotaxis at 0.1 nM after 2 hrs by microtiter format trans-well migration assay. It is filed as functional, cell-based. As to conditions: THP-1. The gist of the method: as §1
Chain of C-X-C chemokine receptor type 4 (Homo sapiens) (P61073 whole entry): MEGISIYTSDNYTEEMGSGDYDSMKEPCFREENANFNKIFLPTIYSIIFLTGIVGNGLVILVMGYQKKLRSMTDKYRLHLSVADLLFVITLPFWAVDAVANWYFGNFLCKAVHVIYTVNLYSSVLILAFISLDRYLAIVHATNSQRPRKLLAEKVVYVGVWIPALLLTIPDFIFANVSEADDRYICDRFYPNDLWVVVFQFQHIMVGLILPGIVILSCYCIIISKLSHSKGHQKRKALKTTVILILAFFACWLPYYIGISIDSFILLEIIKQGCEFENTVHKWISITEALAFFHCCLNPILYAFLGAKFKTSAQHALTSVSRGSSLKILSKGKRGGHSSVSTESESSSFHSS

Data set [9] has the same target. The data set is described as follows: Antagonist activity at CXCR4 in human THP1 cells assessed as inhibition of CXCL12-induced chemotaxis at 0.01 nM after 2 hrs by microtiter format trans-well migration assay. It is filed as functional, cell-based. As to conditions: THP-1. The gist of the method:
as §1

A short description of data set [10]: Antagonist activity at Interleukin-8 receptor in human PMNC assessed as inhibition of CXCL8-induced chemotaxis at 100 nM after 2 hrs by microtiter format trans-well migration assay. The format is functional. Put shortly:
as §1

In data set [11] the test system is THP-1. The data set is described as follows: Endogenous chemoattractant activity at human THP1 cells assessed as cell migration at 10 uM after 2 hrs by microtiter format trans-well migration assay. The format is functional.
For data set [12], the system named is THP-1. The data set is described as follows: Cytotoxicity against human THP1 cells up to 100 uM by trypan blue exclusion assay. It is filed as cell-based.
In data set [13] the test system is Mus musculus. The data set is described as follows: Antiinflammatory activity in sc dosed mouse assessed as inhibition of LPS-induced TNFalpha upregulation measured 2 hrs after LPS challenge. It is filed as functional.
For data set [14], the system named is Mus musculus. The data set is described as follows: Antiinflammatory activity in mouse assessed as inhibition of LPS-induced TNFalpha upregulation at 830 pg, sc measured 2 hrs after LPS challenge. The format is functional. Put shortly: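 Murine sublethal LPS endotoxemia screen. LPS is injected intraperitoneally and serum TNF-α is measured 2 h later as the end point. Compound is given subcutaneously or orally in a vehicle of 0.6% DMSO plus 1% carboxymethylcellulose (final concentrations) in sterile water. Values are % relative to control.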

Data set [15] relates to Mus musculus. The data set is described as follows: Antiinflammatory activity in mouse assessed as inhibition of LPS-induced TNFalpha upregulation at 0.025 ug, sc measured 2 hrs after LPS challenge. It is filed as functional. Put shortly: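 Murine sublethal endotoxemia: LPS given intraperitoneally, with serum TNF-α measured 2 h after the LPS injection as the end point. Compound was given subcutaneously or orally. Vehicle was 0.6% DMSO and 1% carboxymethylcellulose (final concentrations) in sterile water. Effect is reported as % relative to control.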

Data set [16] can be described thus: Half life in Sprague-Dawley rat at 1 mg/kg, iv administered as single dose. It is filed as ADME, organism-based. Also noted: dose 1 mg/kg, route intravenous. As to conditions: in vivo. The gist of the method: (§2)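 Male Sprague-Dawley rats, three per compound, receive a single intravenous dose in 5% DMSO in 0.9% saline. Food and water are given ad libitum. Plasma is taken at 5, 15, 30, 60, 120, 180, 240 and 480 min. Drug is measured by LC/MS/MS after extraction with 0.1% formic acid in acetonitrile. The curve is back-extrapolated to time zero assuming an initial volume of 0.26 L/kg.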

Data set [17] can be described thus: Volume of distribution at steady state in Sprague-Dawley rat at 1 mg/kg, iv administered as single dose. The format is ADME, organism-based. Details: dose 1 mg/kg, route intravenous. As to conditions: in vivo, read-out: Vdss. The gist of the method:
as §2

Data set [18] is described as follows: Fractional bioavailability in Sprague-Dawley rat at 3 mg/kg, po administered as single dose. The format is ADME, organism-based. As to conditions: in vivo. The gist of the method: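 Male Sprague-Dawley rats, three per compound, receive a single oral dose by gavage in 1% carboxymethylcellulose in 0.9% saline, with food and water ad libitum. Plasma is sampled from 5 to 480 min and drug is quantified by positive-mode LC/MS/MS after acetonitrile/formic acid extraction. The lower limit of quantitation is about 2 ng/mL. Exposure is AUC(0→t) by the linear/log trapezoidal rule, and F is oral fractional bioavailability.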

A short description of data set [19]: AUC (0 to t) in Sprague-Dawley rat at 3 mg/kg, po administered as single dose. Also noted: dose 3 mg/kg, route oral. As to conditions: plasma. The format is ADME, organism-based. The gist of the method: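 Male Sprague-Dawley rats, three per compound per route, single dose. IV vehicle 5% DMSO in 0.9% saline; oral gavage vehicle 1% carboxymethylcellulose in 0.9% saline; fed ad libitum. Plasma taken 5–480 min post-dose, extracted with 0.1% formic acid in acetonitrile, quantified by LC/MS/MS (positive mode). AUC(0–t) by linear/log trapezoidal rule; IV curve back-extrapolated assuming initial volume 0.26 L/kg.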

Chain of C-C chemokine receptor type 2 (Homo sapiens) (P41597 whole entry, looked up): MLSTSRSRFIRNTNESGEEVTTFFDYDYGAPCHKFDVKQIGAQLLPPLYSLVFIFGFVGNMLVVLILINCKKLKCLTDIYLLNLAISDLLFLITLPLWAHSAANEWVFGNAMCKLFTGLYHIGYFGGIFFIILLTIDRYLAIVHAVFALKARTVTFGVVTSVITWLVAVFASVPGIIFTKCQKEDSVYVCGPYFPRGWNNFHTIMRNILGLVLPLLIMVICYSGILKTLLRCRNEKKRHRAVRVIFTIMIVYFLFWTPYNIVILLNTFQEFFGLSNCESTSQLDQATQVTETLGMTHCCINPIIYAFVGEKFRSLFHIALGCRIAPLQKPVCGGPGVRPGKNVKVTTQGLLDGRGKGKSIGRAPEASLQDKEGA

As a reminder, the inhibition is the drop in the measured response relative to a control, in per cent. What is called half-life is the time in which the quantity being followed falls by half. Lower therefore signals rapid decline. Usually bioavailability stands for dose-corrected exposure relative to a reference, in per cent. One may read the AUC(0-t) as the area under the concentration-time curve up to a stated or last time point. For `CCCCCCCCCCC(C)(C)C(=O)N[C@H]1CCCCNC1=O`, the ED50 was more than 1000 nM in data set [1] and 0.15 µg/kg in the data set on Mus musculus [13]. In addition, the inhibition in data set [2] stood at 53.5%; in data set [3] it was 12%; in [4] it was 43%; in data set [5], 21%; in data set [6], 56%; in data set [7], 26.5%. The inhibition came to 13% in [8] and 15.5% in [9]. In addition, the inhibition at 0.1 µM in data set [10] turned out to be 128%. The figures for the Activity in the data set on THP-1 [11] and with THP-1 [12] were 2540% and “Non-toxic”, respectively. The entries for the “inhibition (INH)” value with Mus musculus [14] and in the data set with Mus musculus [15] were 18% and 67%, respectively. This molecule returned a half-life in data set [16] of 46 min. The Vd in [17] was 2 L/kg. The molecule also had a bioavailability in data set [18] of 16%. Moreover, in data set [19], the AUC(0-t) is 183 ng·h/mL.
